# E-selectin induc: induces E-selectin expression in human endothelial cells | P16581 | HUVEC E-selectin immunofluorescence imaging; normalized: neutral wells 0, TNF-alpha wells 100 | activation, % at 7.58 µM | 260,000 tested, 0.37% active;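 active means mean E-selectin-positive cell signal at least 10% of the positive control, reached in at least 60% of replicates, without over 20% cell loss; inconclusive means no rule given, readout overlaps actives, possibly toxicity-flagged; inactive means the rest, including those meeting only one limit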
# Target sequence (P16581 whole entry, looked up): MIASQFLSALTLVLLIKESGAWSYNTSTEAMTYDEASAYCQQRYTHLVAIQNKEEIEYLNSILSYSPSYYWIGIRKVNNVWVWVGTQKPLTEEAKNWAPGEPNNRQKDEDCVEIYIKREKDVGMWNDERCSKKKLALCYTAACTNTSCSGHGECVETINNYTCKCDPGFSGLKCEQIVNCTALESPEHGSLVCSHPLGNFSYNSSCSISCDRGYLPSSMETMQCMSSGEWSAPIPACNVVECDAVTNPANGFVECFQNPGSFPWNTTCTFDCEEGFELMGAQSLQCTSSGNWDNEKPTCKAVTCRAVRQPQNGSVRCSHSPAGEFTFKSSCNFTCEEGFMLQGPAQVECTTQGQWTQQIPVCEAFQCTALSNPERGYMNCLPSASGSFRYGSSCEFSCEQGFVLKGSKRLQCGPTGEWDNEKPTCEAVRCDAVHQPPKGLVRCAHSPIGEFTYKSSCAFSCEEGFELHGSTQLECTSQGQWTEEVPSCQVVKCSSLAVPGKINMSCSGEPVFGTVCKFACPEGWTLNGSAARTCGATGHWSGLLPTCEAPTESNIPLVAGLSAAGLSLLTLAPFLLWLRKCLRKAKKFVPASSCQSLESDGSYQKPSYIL
#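 Read-out: % PE-positive cells | Test system: HUVEC | Doses: One compound dose added by pin transfer | Buffer or medium: EGM-2 over gelatin coat | Signal: Immunofluorescence imaging | Benchmarks: TNF-alpha, DMSO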
# rRNA inh HTS: selective bacterial rRNA inhibition in E. coli. E. coli WT GFP vs humanized-ribosome RFP mutants, fluorescence, 24 h; active compounds read low; DMSO median 0, no signal -100. GFP signal change (wild-type ribosome), % (no concentration beside the values). 350,000 tested, 1.6% active;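 active means significant combined selectivity score with lowered wild-type GFP, culture density cut under 30%, mutant RFP and density less affected; inactive means any of these conditions unmet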
# Cneo AK release: Cryptococcus neoformans lysis via adenylate kinase release. C. neoformans lysis, adenylate kinase release luminescence, 4 h; normalised: neutral wells 0, clomiphene wells 100. 360,000 tested, 0.2% active. AID 651654. lysis activity, % at 15 µM;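 active means mean lysis activity across replicates of at least 80%, whatever share of replicates individually reach that level; inactive means mean lysis activity below 80%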
#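 Material – log-phase Cryptococcus neoformans yeast cells · Input – 5 × 10^6 yeast cells/mL · Medium – fresh YPD growth medium · Doses – single compound concentration per well · Timing – static 4 h at 37 °C with compound, 1 h detection · Detection – adenylate kinase release luminescence · Read-out – signal increase indicating cell lysis · Control set – Clomiphene as positive lysis control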
# miR-122 sensor: inhibitors of miR-122 in Huh7 cells. AID 602342. 340,000 tested, 0.3% active. activation (reporter increase), % at 12.5 µM. Huh7 miR-122 Renilla luciferase sensor, 48 h; neutral wells = 0, positive control = 100;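 active means mean replicate activation score at least 90 and every replicate individually at or above 90; inconclusive means only one of the two criteria met; inactive means neither criterion met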;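 further: higher luciferase means less miR-122 activity so hits act as miR-122 inhibitors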
# DENV2 CPE: DENV2-induced cell death inhibition | DENV2-infected cells, cytopathic effect rescue, plate reader | CPE inhibition, % at 9.99 µM | 350,000 tested, 1.7% active; in the data active means CPE inhibition above about 20%, passing the limit was not always enough; inconclusive means no clear call, values can overlap the other calls; tested in BHK-21 cells;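 further: 0% = median of neutral control wells and 100% = median of positive control wells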
# miR-27b qPCR: selectivity of miR-122 inhibitors: effect on miR-27b in Huh7 | Huh7 miR-27b levels, qRT-PCR, 48 h | shares compounds with miR-122 sensor | 35 tested, under 10 active | relative miR-27b level (unnormalised ratio), ratio at 35 µM;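 active means compounds lowering miR-27b whose fitted half-maximal dose is at most twice their top tested dose; inconclusive means flat curve with moderate drop, or poor fit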
# AID977621: wild-type E. coli growth inhibition versus H69 humanized strain – H69 mutant RFP, wild-type GFP, cherry-pick, dose response | shares compounds with rRNA inh HTS | fluorescence, 24 h | activity change, negative = inhibition at 50 µM | 1,900 tested, under 10 active;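 active means Wild-type ribosome reporter drop at least double the humanized mutant ribosome reporter drop, growth loss under a set limit; inconclusive means no clear call, values can overlap the other calls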;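 further: wild-type GFP and H69 mutant RFP strains grown together 50/50 in each well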
# AID977628: growth of wild-type and h24-humanized E. coli strains – h24 mutant RFP vs wild-type GFP, cherry-pick, dose response. 1,900 tested, under 10 active. activity change, negative = inhibition at 50 µM. E. coli WT GFP strain growth, fluorescence, 24 h. shares compounds with rRNA inh HTS;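 active means compound lowering the normal-ribosome reporter at least twice as much as the humanized-ribosome reporter, growth loss under a set limit; inconclusive means no clear call, values can overlap the other calls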;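 further: wild-type GFP and h24 humanized RFP strains co-cultured 1 to 1 per well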
# An asterisk follows results filed as active; ? = inconclusive; . = no result shown; ! = not active in a repeat; [ ] = dose if it differs, or a comment. This is a sample that favours compounds with a hit; in the whole collection about 3.1% have one here.
SMILES,E-selectin induc,rRNA inh HTS,Cneo AK release,miR-122 sensor,DENV2 CPE,others
CCC(=NCCCN(CC)CC)c1c(O)n(C2CCCCC2)c(=O)[nH]c1=O,.,.,1,-4,.,
COc1ccc(C#Cc2ccc([C@H]3[C@H](CO)N4CCCCN(C(=O)Cc5ccncc5)C[C@@H]34)cc2)cc1,-1,-6,0,9[16.7 µM],-11,
Cc1c(C(=O)Nc2ccccc2)c2cc(O)ccc2n1Cc1ccccc1,0,-20*,-2,2,2,AID977621=-0.49;AID977628=?
COC(=O)[C@H]1[C@H](CO)[C@H]2Cn3c(ccc(-c4ccccc4)c3=O)[C@@H]1N2CC1CC1,0,0,0,-2[16.7 µM],2,
CCOC(=O)c1cnc(SCc2ccc(Cl)c(Cl)c2)nc1N1CC1,0,-7.9*,1,-2,1,
Oc1c(Br)cc(Br)cc1Br,.,-21*,3,-4,-17,AID977621=4.6;AID977628=-1.7
CCOC(=O)c1c(C)n(CC(O)CN2CCOCC2)c2cc(Br)c(OC)cc12 (centres undefined),-4,-42*,.,.,1,
CSc1ccc(CN2CCN(Cc3ccccc3Cl)CC2)cc1,.,-22*,.,.,-4,AID977628=?
CC=Cc1ccc2n(c1=O)C[C@@H]1[C@@H](CO)[C@H](C(=O)OC)[C@H]2N1S(=O)(=O)c1cccc(C)c1 (mixture of isomers),0,1,1,.,-5,
CC(C)(O)C(=O)Nc1ccc([N+](=O)[O-])c(C(F)(F)F)c1,.,3,0,1,-13,
CC(C)OP(=O)(OC(C)C)C(NCc1ccccc1)c1ccccc1 (centres undefined),1,-20*,-1,.,-1,
O=C(CN1CCOCC1)Nc1ccc(Br)cc1C(=O)c1ccccc1,.,.,2,100*,.,miR-27b qPCR=0.94
CC(C)Cc1nc(N2CCNCC2)c(C#N)c2c1CCC2,0,-21*,1,2,-15,AID977621=-17
CC(=O)N1C[C@@H]2C(c3ccc(Br)cc3)[C@H](C1)N2CC1CC1 (some centres undefined),.,-2,.,.,.,
Cc1ccc(OC(=O)N(C)C[C@@H]2OCc3ccccc3-c3c(n(C)c4ccccc34)C(=O)N([C@@H](C)CO)C[C@H]2C)cc1,-3,-2,.,.,3,
C=CCN1[C@@H]2CN(C(C)=O)C[C@H]1C2c1ccccc1 (some centres undefined),.,0,.,.,.,
COC(=O)C1=C(c2ccccc2)C[C@@H]2CC[C@H]1N2C(=O)N1CCOCC1,0,-1,-2,.,38*,
COC(=O)C1=C(c2ccc(OC(F)(F)F)cc2)C[C@@H]2CC[C@H]1N2C(=O)N1CCCCC1,0,-25,0,6,48*,
CN(C)c1ccc(/C=C/[N+](=O)[O-])cc1,0,-18*,.,.,-6,
CC(C)CCn1c(N)c(C(=O)NCc2cccs2)c2nc3ccccc3nc21,.,-22*,-2,0,-5,AID977621=-3.4;AID977628=?
C/C=C/c1ccc(C2[C@@H]3CN(C(=O)C4CC4)C[C@H]2N3)cc1 (some centres undefined),0,4,.,.,10,
Cc1cccc(OP(=O)(Nc2cccnc2)Oc2cccc(C)c2)c1,0,.,.,.,.,
CCC(=O)OC1CCC2C3CCC4CC(=O)C=CC4(C)C3CCC12C (centres undefined),2,.,.,-2,-15,
c1cc(-c2ccc(C3[C@H]4CNC[C@@H]3N4CC3CC3)cc2)ccn1 (some centres undefined),1,6,.,.,10,
O=C(c1ccc(F)cc1Cl)N1CCC2(CC1)OCCO2,.,6,-1,-8,5,
SMILES,E-selectin induc,rRNA inh HTS,Cneo AK release,miR-122 sensor,DENV2 CPE,others
O=C(Nc1ccc(C(F)(F)F)cc1)OC1CN2CCC1CC2 (centres undefined),0,-18,.,.,39*,
COc1cc(/C=C2\C[C@H]3[C@@H]4CC=C5C[C@@H](N6CCCC6)CC[C@]5(C)[C@H]4CC[C@]3(C)[C@H]2O)cc(OC)c1OC,0,-21*,.,.,4,
O=C(c1sc2ccccc2c1Cl)N1CCC2(CC1)OCCO2,.,-20*,-1,7,-5,AID977621=-0.9;AID977628=-9.7
COc1cccc(CN2CC3(C2)[C@H](c2ccccc2)[C@H](CO)N3C(=O)Cc2ccccc2)c1,0,-5,.,.,4,
COC(=O)[C@@H]1[C@@H](CO)[C@@H]2Cn3c(ccc(-c4ccccc4F)c3=O)[C@H]1N2Cc1ccncc1,0,0,-3,6[16.7 µM],-10,
COC(=O)C1=C(c2cccc(OCc3ccccc3)c2)C[C@@H]2CC[C@H]1N2C(=O)NCc1ccccc1,1,-5,1,.,2,
COc1ccc(CC2C(=O)NC(C)C(=O)N(C)C3C(=O)N(C)C(Cc4ccc(O)c(c4)Oc4ccc(cc4)C3O)C(=O)NC(C)C(=O)NC(C)C(=O)N2C)cc1 (centres undefined),0,7,.,-14,107*,
CCOc1ccccc1OCC(=O)Nc1ccc(Cl)cc1C(=O)c1ccccc1,0,10,-2,8,-7,
CCOC(=O)C12C(=O)OCC1C2c1ccccc1 (centres undefined),0,-4.1*,.,.,3,AID977621=3;AID977628=1.3
O=[N+]([O-])c1ccc(Nc2ccccc2)cc1,.,-16,.,-3,-4,
COc1cc(/C=C/c2nc3ccccc3c(=O)n2-c2ccc(O)cc2)ccc1O,0,-1,-1,-3,-1,
COCCNC(=O)c1c(N)n(CCC(C)C)c2nc3ccccc3nc12,.,.,2,10,.,
O=C(O)[C@@H]1[C@@H](CO)[C@@H]2Cn3c(cccc3=O)[C@H]1N2C(=O)c1ccccc1,-1,1,50,.,3,
C=CCn1c(O)c(C(C)=NCCCN(C)C)c(=O)[nH]c1=O,50*,19,.,.,1,
C[C@@H]1CN([C@@H](C)CO)C(=O)CCCn2nncc2CO[C@H]1CN(C)C(=O)Oc1cccc2ccccc12,0,15,88*!,-10,0,
